According to ChEMBL document CHEMBL4261491, “Synthesis and synergistic antifungal effects of monoketone derivatives of curcumin against fluconazole-resistant Candida spp” (Medchemcomm, 2017):
Values after ≈ are worked out from the molar mass of the structure shown.

Tests used:
Candida albicans [1] = test: Antifungal activity against fluconazole-resistant Candida albicans clinical isolate 103 by broth microdilution method; type: functional
Summary of the method: (§1)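 Broth microdilution per CLSI/NCCLS M27-A2 against FLC-resistant clinical isolates. MIC80 read for each compound alone and with fluconazole at 8.0 μg ml–1. C. albicans ATCC 90028 served as quality control. Curcumin was the positive control.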

Pichia kudriavzevii [2] = test: Antifungal activity against fluconazole-resistant Candida krusei clinical isolate 2159 by broth microdilution method; type: functional; summary of the method: as §1
Candida albicans [3] = test: Antifungal activity against fluconazole-resistant Candida albicans clinical isolate 103 in presence of 8 ug/ml fluconazole by broth microdilution method; type: functional; details: for MIC80: Candida albicans, isolate 103; summary of the method: as §1
Candida tropicalis [4] = test: Antifungal activity against fluconazole-resistant Candida tropicalis clinical isolate 087 by broth microdilution method; type: functional; summary of the method: as §1
Pichia kudriavzevii [5] = test: Antifungal activity against fluconazole-resistant Candida krusei clinical isolate 2159 in presence of 8 ug/ml fluconazole by broth microdilution method; type: functional; details: for MIC80: Pichia kudriavzevii, isolate 2159; summary of the method: as §1
Candida tropicalis [6] = test: Antifungal activity against fluconazole-resistant Candida tropicalis clinical isolate 087 in presence of 8 ug/ml fluconazole by broth microdilution method; type: functional; details: for MIC80: Candida tropicalis, isolate 087; summary of the method: as §1
[7] = Cytotoxicity against HUVEC assessed as cell viability at 16 ug/ml after 24 hrs by MTT assay relative to control; type: cell-based; details: human, HUVEC cells; read-out: Activity
Summary of the method: (§2)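 HUVECs grown in DMEM with 10% FCS and 100 μg ml–1 streptomycin, 5% CO2, 37 °C. Cells exposed to compounds at 16 and 32 μg ml–1 for 24 h, then incubated with MTT solution (5 mg ml–1) for 3 h. Optical density read at 570 nm. Viability expressed as percentage relative to drug-free control.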

[8] = Cytotoxicity against HUVEC assessed as cell viability at 32 ug/ml after 24 hrs by MTT assay relative to control; type: cell-based; details: human, HUVEC cells; read-out: Activity; summary of the method: as §2

## COc1cccc(/C=C2\CC/C(=C\c3cccc(OC)c3OC)C2=O)c1OC
Candida albicans [1]
  MIC80: > 64 µg/mL
Pichia kudriavzevii [2]
  MIC80: > 64 µg/mL
Candida albicans [3]
  fractional inhibitory concentration index (FICI): >1.06
  MIC80: > 64 µg/mL
Candida tropicalis [4]
  MIC80: > 64 µg/mL
Pichia kudriavzevii [5]
  fractional inhibitory concentration index (FICI): >1.06
  MIC80: > 64 µg/mL
Candida tropicalis [6]
  fractional inhibitory concentration index (FICI): >1.06
  MIC80: > 64 µg/mL

## O=C(/C=C(O)/C=C/c1ccc(O)c(O)c1)/C=C/c1ccc(O)c(O)c1
Candida albicans [1]
  MIC80: 64 µg/mL (≈ 188 µM)
Pichia kudriavzevii [2]
  MIC80: 4 µg/mL (≈ 11.8 µM)
Candida albicans [3]
  fractional inhibitory concentration index (FICI): 0.125
  MIC80: 4 µg/mL
Candida tropicalis [4]
  MIC80: 64 µg/mL (≈ 188 µM)
Pichia kudriavzevii [5]
  fractional inhibitory concentration index (FICI): 0.563
  MIC80: 2 µg/mL
Candida tropicalis [6]
  fractional inhibitory concentration index (FICI): 0.125
  MIC80: 4 µg/mL

## O=C(/C=C/c1ccc(Cl)cc1Cl)/C=C/c1ccc(Cl)cc1Cl
Candida albicans [1]
  MIC80: > 64 µg/mL
Pichia kudriavzevii [2]
  MIC80: > 64 µg/mL
Candida albicans [3]
  fractional inhibitory concentration index (FICI): >1.06
  MIC80: > 64 µg/mL
Candida tropicalis [4]
  MIC80: > 64 µg/mL
Pichia kudriavzevii [5]
  fractional inhibitory concentration index (FICI): >1.06
  MIC80: > 64 µg/mL
Candida tropicalis [6]
  fractional inhibitory concentration index (FICI): 0.313
  MIC80: 16 µg/mL

## O=C1/C(=C/c2ccc(CO)o2)CC/C1=C\c1ccc(CO)o1
Candida albicans [1]
  MIC80: > 64 µg/mL
Pichia kudriavzevii [2]
  MIC80: > 64 µg/mL
[7]
  viability at 24 h, 16 ug/ml: 68%
Candida albicans [3]
  fractional inhibitory concentration index (FICI): >1.06
  MIC80: > 64 µg/mL
Candida tropicalis [4]
  MIC80: > 64 µg/mL
Pichia kudriavzevii [5]
  fractional inhibitory concentration index (FICI): >1.06
  MIC80: > 64 µg/mL
[8]
  viability at 24 h, 32 ug/ml: 57%
Candida tropicalis [6]
  fractional inhibitory concentration index (FICI): 0.125
  MIC80: 4 µg/mL

## O=C(/C=C/c1c(Cl)cccc1Cl)/C=C/c1c(Cl)cccc1Cl
Candida albicans [1]
  MIC80: > 64 µg/mL
Pichia kudriavzevii [2]
  MIC80: > 64 µg/mL
Candida albicans [3]
  fractional inhibitory concentration index (FICI): >1.06
  MIC80: > 64 µg/mL
Candida tropicalis [4]
  MIC80: > 64 µg/mL
Pichia kudriavzevii [5]
  fractional inhibitory concentration index (FICI): >1.06
  MIC80: > 64 µg/mL
Candida tropicalis [6]
  fractional inhibitory concentration index (FICI): >1.06
  MIC80: > 64 µg/mL

## O=C1/C(=C/c2ccc(O)cc2)CC/C1=C\c1ccc(O)cc1
Candida albicans [1]
  MIC80: > 64 µg/mL
Pichia kudriavzevii [2]
  MIC80: > 64 µg/mL
[7]
  viability at 24 h, 16 ug/ml: 69%
Candida albicans [3]
  fractional inhibitory concentration index (FICI): >1.06
  MIC80: > 64 µg/mL
Candida tropicalis [4]
  MIC80: > 64 µg/mL
Pichia kudriavzevii [5]
  fractional inhibitory concentration index (FICI): >1.06
  MIC80: > 64 µg/mL
[8]
  viability at 24 h, 32 ug/ml: 60%
Candida tropicalis [6]
  fractional inhibitory concentration index (FICI): 0.188
  MIC80: 8 µg/mL

## O=C(/C=C/c1ccc2c(c1)OCO2)/C=C/c1ccc2c(c1)OCO2
Candida albicans [1]
  MIC80: > 64 µg/mL
Pichia kudriavzevii [2]
  MIC80: > 64 µg/mL
[7]
  viability at 24 h, 16 ug/ml: 88%
Candida albicans [3]
  fractional inhibitory concentration index (FICI): 0.563
  MIC80: 32 µg/mL
Candida tropicalis [4]
  MIC80: > 64 µg/mL
Pichia kudriavzevii [5]
  fractional inhibitory concentration index (FICI): 0.094
  MIC80: 2 µg/mL
[8]
  viability at 24 h, 32 ug/ml: 71%
Candida tropicalis [6]
  fractional inhibitory concentration index (FICI): 0.313
  MIC80: 16 µg/mL

## O=C(/C=C/c1ccc(F)cc1)/C=C/c1ccc(F)cc1
Candida albicans [1]
  MIC80: > 64 µg/mL
Pichia kudriavzevii [2]
  MIC80: > 64 µg/mL
[7]
  viability at 24 h, 16 ug/ml: 64%
Candida albicans [3]
  fractional inhibitory concentration index (FICI): >1.06
  MIC80: > 64 µg/mL
Candida tropicalis [4]
  MIC80: > 64 µg/mL
Pichia kudriavzevii [5]
  fractional inhibitory concentration index (FICI): >1.06
  MIC80: > 64 µg/mL
[8]
  viability at 24 h, 32 ug/ml: 43%
Candida tropicalis [6]
  fractional inhibitory concentration index (FICI): 0.188
  MIC80: 8 µg/mL

## O=C1/C(=C/c2ccc3c(c2)OCO3)CC/C1=C\c1ccc2c(c1)OCO2
Candida albicans [1]
  MIC80: > 64 µg/mL
Pichia kudriavzevii [2]
  MIC80: > 64 µg/mL
Candida albicans [3]
  fractional inhibitory concentration index (FICI): >1.06
  MIC80: > 64 µg/mL
Candida tropicalis [4]
  MIC80: > 64 µg/mL
Pichia kudriavzevii [5]
  fractional inhibitory concentration index (FICI): >1.06
  MIC80: > 64 µg/mL
Candida tropicalis [6]
  fractional inhibitory concentration index (FICI): 1.06
  MIC80: 64 µg/mL

## COc1ccc(/C=C/C(=O)/C=C/c2ccc(OC)c(OC)c2)cc1OC
Candida albicans [1]
  MIC80: > 64 µg/mL
Pichia kudriavzevii [2]
  MIC80: > 64 µg/mL
[7]
  viability at 24 h, 16 ug/ml: 67%
Candida albicans [3]
  fractional inhibitory concentration index (FICI): >1.06
  MIC80: > 64 µg/mL
Candida tropicalis [4]
  MIC80: > 64 µg/mL
Pichia kudriavzevii [5]
  fractional inhibitory concentration index (FICI): >1.06
  MIC80: > 64 µg/mL
[8]
  viability at 24 h, 32 ug/ml: 55%
Candida tropicalis [6]
  fractional inhibitory concentration index (FICI): 0.125
  MIC80: 4 µg/mL

## O=C(/C=C/c1ccco1)/C=C/c1ccco1
Candida albicans [1]
  MIC80: > 64 µg/mL
Pichia kudriavzevii [2]
  MIC80: > 64 µg/mL
Candida albicans [3]
  fractional inhibitory concentration index (FICI): >1.06
  MIC80: > 64 µg/mL
Candida tropicalis [4]
  MIC80: > 64 µg/mL
Pichia kudriavzevii [5]
  fractional inhibitory concentration index (FICI): >1.06
  MIC80: > 64 µg/mL
Candida tropicalis [6]
  fractional inhibitory concentration index (FICI): 0.313
  MIC80: 16 µg/mL

## COc1cc(/C=C/C(=O)CC(=O)/C=C/c2ccc(O)c(OC)c2)ccc1O [CURCUMIN]
[7]
  viability at 24 h, 16 ug/ml: 80%
Candida albicans [3]
  fractional inhibitory concentration index (FICI): 0.188
  MIC80: 8 µg/mL
Pichia kudriavzevii [5]
  fractional inhibitory concentration index (FICI): 0.188
  MIC80: 8 µg/mL
[8]
  viability at 24 h, 32 ug/ml: 22%
Candida tropicalis [6]
  fractional inhibitory concentration index (FICI): 0.188
  MIC80: 8 µg/mL
